Activity calls are given as the source filed them. The calls are words filed in the database; no cut-off is given here. Some results are limits rather than exact numbers.

The subject of assay [1] is SK-BR-3. Briefly: Cytotoxicity against human SKBR3 cells incubated for 72 hrs by MTT assay. It counts as functional, cell-based. As to conditions: SK-BR-3, 72 h.
In assay [2] the test system is LNCaP. Briefly: Cytotoxicity against human LNCAP cells incubated for 72 hrs by MTT assay. In kind it is functional, cell-based. In a few lines:
(§1)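 Cells were kept in DMEM (MDA-MB-435, MCF7, LNCaP) or RPMI (HT29, HCT116) with 10% heat-inactivated FBS and 2 mM L-glutamine, subconfluent and in exponential growth. They were seeded, allowed to adhere overnight, then exposed continuously to compound (10 mM DMSO stock) for 72 h. MTT was added to 0.3 mg/mL final for 3–4 h at 37 °C, formazan was dissolved in DMSO, and absorbance was read at 570 nm. Runs were in triplicate; IC50 came from log concentration versus percent cell kill.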

Assay [3] concerns HCT-116. Briefly: Cytotoxicity against p53 expressing human HCT116 cells incubated for 72 hrs by MTT assay. As to conditions: HCT-116, 72 h. In kind it is functional, cell-based. Put shortly: as §1
Assay [4] has as its system MCF7. Briefly: Cytotoxicity against human MCF7 cells incubated for 72 hrs by MTT assay. In kind it is functional, cell-based. As to conditions: MCF7, 72 h. Put shortly:
as §1

For assay [5], the system named is MDA-MB-435. Briefly: Inhibition of colony formation in human MDA-MB-435 cells treated continuously for 7 days by crystal violet staining based colony formation assay. It counts as functional, cell-based. In a few lines: (§2)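 MDA-MB-435 cells (500 per well) were adhered overnight and treated with compound at 10 μM, or across a dose range. The methods describe a 24 h treatment, then PBS washing and 7–10 days regrowth; the figure legend describes continuous 7-day treatment. Colonies were fixed and stained with 2% crystal violet containing 1% glutaraldehyde, then imaged.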

Assay [6] relates to MDA-MB-435. Briefly: Inhibition of colony formation in human MDA-MB-435 cells at 10 uM treated continuously for 7 days by crystal violet staining based colony formation assay. In kind it is functional, cell-based. In a few lines: as §2
For assay [7], the system named is MDA-MB-435. Nature of the assay: Cytotoxicity against human MDA-MB-435 cells incubated for 72 hrs by MTT assay. The conditions noted are these: MDA-MB-435, 72 h. In kind it is functional, cell-based. In a few lines:
as §1

The target of assay [8] is Proto-oncogene tyrosine-protein kinase Src (Homo sapiens) (UniProt P12931). Nature of the assay: Inhibition of SRC at 10 uM incubated for 60 mins using poly(Glu,Tyr)4:1 substrate and 10 uM ATP by ELISA. Put shortly:
(§3)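 ELISA with Poly(Glu,Tyr)4:1 (20 μg/mL) precoated as substrate and 10 μM ATP, in 50 mM HEPES pH 7.4, 20 mM MgCl2, 0.1 mM MnCl2, 0.2 mM Na3VO4, 1 mM DTT. Compound was tested at 10 μM, in duplicate. Kinase reaction ran 60 min at 37 °C. Phosphotyrosine was detected with PY99 and HRP anti-mouse IgG, developed with o-phenylenediamine/H2O2, stopped with H2SO4 and read at 492 nm. Inhibition = [1 − A492 treated/A492 control] × 100%. References: lapatinib (ErbB2) and PP2 (Src), each at 10 μM.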

Assay [9] deals with HT-29. Nature of the assay: Cytotoxicity against human HT-29 cells incubated for 72 hrs by MTT assay. In kind it is functional, cell-based. The conditions noted are these: HT-29, 72 h. Put shortly:
as §1

Assay [10] has as its system MDA-MB-435. Nature of the assay: Induction of cell cycle arrest in human in human MDA-MB-435 cells assessed as accumulation at G0/G1 phase at 2 times cytotoxic IC50 level after 12 to 48 hrs by propidium iodide staining based flow cytometry. In kind it is functional.
For assay [11], the system named is HCT-116. Nature of the assay: Cytotoxicity against p53 deficient human HCT116 cells incubated for 72 hrs by MTT assay. In kind it is functional, cell-based. As to conditions: HCT-116, 72 h. Put shortly: as §1
Assay [12] has as its target Receptor tyrosine-protein kinase erbB-2 (Homo sapiens) (UniProt P04626). Nature of the assay: Inhibition of ErbB2 at 10 uM incubated for 60 mins using poly(Glu,Tyr)4:1 substrate and 10 uM ATP by ELISA. Put shortly: as §3
The target of assay [13] is Vascular endothelial growth factor receptor 2 (Homo sapiens) (UniProt P35968). The conditions noted are these: at 10 µM.
Vascular endothelial growth factor receptor 2 (Homo sapiens), sequence (P35968 whole entry): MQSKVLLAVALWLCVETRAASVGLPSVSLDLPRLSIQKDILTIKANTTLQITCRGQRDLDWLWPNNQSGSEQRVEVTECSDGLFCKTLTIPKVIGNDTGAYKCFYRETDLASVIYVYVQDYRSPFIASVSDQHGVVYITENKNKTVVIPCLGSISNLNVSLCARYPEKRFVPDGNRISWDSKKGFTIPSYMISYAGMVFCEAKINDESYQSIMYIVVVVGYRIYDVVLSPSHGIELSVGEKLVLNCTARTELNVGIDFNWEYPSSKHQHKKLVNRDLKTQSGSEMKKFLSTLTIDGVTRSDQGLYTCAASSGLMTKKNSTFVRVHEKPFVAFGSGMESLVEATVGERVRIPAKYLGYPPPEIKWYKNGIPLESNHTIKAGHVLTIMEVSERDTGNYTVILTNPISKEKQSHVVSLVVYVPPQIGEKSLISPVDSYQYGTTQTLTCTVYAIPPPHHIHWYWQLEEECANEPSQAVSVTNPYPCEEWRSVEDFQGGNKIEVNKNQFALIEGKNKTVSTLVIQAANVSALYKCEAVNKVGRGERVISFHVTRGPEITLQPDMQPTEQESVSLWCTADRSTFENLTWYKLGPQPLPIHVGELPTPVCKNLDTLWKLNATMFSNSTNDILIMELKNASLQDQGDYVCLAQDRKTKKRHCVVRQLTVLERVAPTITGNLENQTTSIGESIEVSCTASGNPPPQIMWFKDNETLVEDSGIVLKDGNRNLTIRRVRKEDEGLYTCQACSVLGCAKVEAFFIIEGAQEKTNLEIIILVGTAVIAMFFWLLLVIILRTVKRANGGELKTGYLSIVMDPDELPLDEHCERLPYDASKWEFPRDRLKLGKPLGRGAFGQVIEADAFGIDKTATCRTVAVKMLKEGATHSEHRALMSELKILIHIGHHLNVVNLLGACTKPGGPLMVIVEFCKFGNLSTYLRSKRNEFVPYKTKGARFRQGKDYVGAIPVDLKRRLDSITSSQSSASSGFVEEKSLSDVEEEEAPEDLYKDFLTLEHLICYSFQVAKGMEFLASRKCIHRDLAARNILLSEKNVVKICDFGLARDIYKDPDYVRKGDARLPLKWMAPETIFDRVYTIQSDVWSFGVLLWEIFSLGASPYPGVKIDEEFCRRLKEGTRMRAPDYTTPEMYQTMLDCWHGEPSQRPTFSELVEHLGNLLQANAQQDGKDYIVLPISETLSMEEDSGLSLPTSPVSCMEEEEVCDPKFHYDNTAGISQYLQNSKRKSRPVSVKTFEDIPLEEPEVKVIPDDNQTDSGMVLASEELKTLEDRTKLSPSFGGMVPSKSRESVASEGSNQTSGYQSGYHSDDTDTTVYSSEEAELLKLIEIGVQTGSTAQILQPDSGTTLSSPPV
Assay [14] has as its target Tyrosine-protein kinase Lck (Homo sapiens) (UniProt P06239). Nature of the assay: Inhibition of LCK at 10 uM in presence of ATP at Km level by kinase profiler method.
The target in assay [15] is Insulin-like growth factor 1 receptor (Homo sapiens) (UniProt P08069). Briefly: Inhibition of IGF1R at 10 uM in presence of ATP at Km level by kinase profiler method.
Insulin-like growth factor 1 receptor (Homo sapiens), sequence (P08069 31-736 limits assumed): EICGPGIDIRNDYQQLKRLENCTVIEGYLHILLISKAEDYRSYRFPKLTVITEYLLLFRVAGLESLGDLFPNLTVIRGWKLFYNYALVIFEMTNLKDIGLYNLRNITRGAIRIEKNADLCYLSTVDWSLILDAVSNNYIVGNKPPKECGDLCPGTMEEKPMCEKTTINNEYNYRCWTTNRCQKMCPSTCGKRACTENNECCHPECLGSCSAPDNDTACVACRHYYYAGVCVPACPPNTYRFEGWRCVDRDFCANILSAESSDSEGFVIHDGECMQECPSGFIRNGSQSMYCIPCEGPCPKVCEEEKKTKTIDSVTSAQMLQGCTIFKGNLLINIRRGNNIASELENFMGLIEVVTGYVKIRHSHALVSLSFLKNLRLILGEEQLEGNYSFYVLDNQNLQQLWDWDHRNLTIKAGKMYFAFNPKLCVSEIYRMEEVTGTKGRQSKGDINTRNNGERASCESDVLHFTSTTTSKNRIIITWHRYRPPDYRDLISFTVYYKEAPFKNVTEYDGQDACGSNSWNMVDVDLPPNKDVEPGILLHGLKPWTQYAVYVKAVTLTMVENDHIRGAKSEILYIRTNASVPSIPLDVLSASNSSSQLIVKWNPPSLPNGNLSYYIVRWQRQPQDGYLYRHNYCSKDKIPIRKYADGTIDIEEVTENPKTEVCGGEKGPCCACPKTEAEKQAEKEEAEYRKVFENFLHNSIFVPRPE
Insulin-like growth factor 1 receptor (Homo sapiens), sequence (P08069 741-1367 limits assumed): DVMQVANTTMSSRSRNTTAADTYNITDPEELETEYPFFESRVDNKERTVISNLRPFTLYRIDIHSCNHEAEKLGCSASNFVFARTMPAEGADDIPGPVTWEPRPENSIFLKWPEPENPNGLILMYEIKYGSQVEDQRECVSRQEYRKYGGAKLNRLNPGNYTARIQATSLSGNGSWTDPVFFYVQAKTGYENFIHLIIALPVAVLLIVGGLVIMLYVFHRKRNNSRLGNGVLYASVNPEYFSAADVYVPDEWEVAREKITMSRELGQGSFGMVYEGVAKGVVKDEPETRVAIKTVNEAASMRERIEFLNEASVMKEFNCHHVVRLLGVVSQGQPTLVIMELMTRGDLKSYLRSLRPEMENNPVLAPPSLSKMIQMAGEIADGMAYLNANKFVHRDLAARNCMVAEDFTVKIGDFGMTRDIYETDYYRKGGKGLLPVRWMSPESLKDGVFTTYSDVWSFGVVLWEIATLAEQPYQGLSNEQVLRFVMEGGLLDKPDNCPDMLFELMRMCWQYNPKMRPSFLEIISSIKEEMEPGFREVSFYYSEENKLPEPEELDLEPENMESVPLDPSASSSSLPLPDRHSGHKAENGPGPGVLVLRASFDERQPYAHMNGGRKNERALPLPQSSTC
Assay [16] concerns Tyrosine-protein kinase ABL1 (Homo sapiens), P00519 [T315I]. Briefly: Inhibition of Abl T315I mutant at 10 uM in presence of ATP at Km level by kinase profiler method.
The target in assay [17] is Fibroblast growth factor receptor 1 (Homo sapiens) (UniProt P11362). Briefly: Inhibition of FGFR1 at 10 uM in presence of ATP at Km level by kinase profiler method.
Assay [18] concerns HEY. Briefly: Cytotoxicity against human HEY cells incubated for 72 hrs by MTT assay. In kind it is functional, cell-based.
Assay [19] has as its target T1, Aurora kinase A (Homo sapiens) (UniProt O14965).
T1 sequence (whole entry): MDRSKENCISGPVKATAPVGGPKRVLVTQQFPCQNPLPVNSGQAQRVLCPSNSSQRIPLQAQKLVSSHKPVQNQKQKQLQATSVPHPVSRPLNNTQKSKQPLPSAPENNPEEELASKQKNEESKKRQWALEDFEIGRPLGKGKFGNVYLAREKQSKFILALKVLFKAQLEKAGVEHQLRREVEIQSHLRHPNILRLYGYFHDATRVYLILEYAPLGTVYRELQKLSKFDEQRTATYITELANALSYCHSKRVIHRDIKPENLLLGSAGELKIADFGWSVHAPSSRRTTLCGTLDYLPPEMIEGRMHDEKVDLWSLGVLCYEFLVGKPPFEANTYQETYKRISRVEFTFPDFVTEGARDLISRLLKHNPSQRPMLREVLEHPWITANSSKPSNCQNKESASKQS
Briefly: Inhibition of Aurora A kinase at 10 uM in presence of ATP at Km level by kinase profiler method.

Assay [20] has as its target Hepatocyte growth factor receptor (Homo sapiens) (UniProt P08581). Nature of the assay: Inhibition of MET at 10 uM in presence of ATP at Km level by kinase profiler method.
Assay [21] concerns the target Angiopoietin-1 receptor (Homo sapiens) (UniProt Q02763). Briefly: Inhibition of TIE2 at 10 uM in presence of ATP at Km level by kinase profiler method.
The target of assay [22] is Vascular endothelial growth factor receptor 2 (Homo sapiens) (UniProt P35968). Nature of the assay: Inhibition of KDR at 10 uM in presence of ATP at Km level by kinase profiler method.
Assay [23] concerns MDA-MB-435. Briefly: Induction of cell cycle arrest in human in human MDA-MB-435 cells assessed as accumulation at G0/G1 phase at 2 times cytotoxic IC50 level after 12 hrs by propidium iodide staining based flow cytometry. In kind it is functional.
The target of assay [24] is T2, Human immunodeficiency virus type 1 integrase (Human immunodeficiency virus 1, UniProt Q7ZJM1). Nature of the assay: Inhibition of HIV1 integrase strand transfer activity using [32P]-labeled linear oligonucleotide substrate.
T2 sequence (Q7ZJM1 whole entry): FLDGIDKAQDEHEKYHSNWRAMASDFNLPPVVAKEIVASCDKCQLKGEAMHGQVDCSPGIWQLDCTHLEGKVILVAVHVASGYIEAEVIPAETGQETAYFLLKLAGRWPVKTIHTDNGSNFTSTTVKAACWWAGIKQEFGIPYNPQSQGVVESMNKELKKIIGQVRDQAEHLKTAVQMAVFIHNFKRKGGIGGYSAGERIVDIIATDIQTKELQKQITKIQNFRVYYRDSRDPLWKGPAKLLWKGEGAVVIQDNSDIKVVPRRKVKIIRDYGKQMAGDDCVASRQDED
The target in assay [25] is T2, Human immunodeficiency virus type 1 integrase. Nature of the assay: Inhibition of HIV1 integrase 3'-processing activity using [32P]-labeled linear oligonucleotide substrate.
In assay [26] the test system is MDA-MB-435. Briefly: Induction of cell cycle arrest in human in human MDA-MB-435 cells assessed as accumulation at G0/G1 phase at 2 times cytotoxic IC50 level after 48 hrs by propidium iodide staining based flow cytometry (reference value: 36%). In kind it is functional.

Proto-oncogene tyrosine-protein kinase Src (Homo sapiens), sequence (P12931 2-536 limits assumed): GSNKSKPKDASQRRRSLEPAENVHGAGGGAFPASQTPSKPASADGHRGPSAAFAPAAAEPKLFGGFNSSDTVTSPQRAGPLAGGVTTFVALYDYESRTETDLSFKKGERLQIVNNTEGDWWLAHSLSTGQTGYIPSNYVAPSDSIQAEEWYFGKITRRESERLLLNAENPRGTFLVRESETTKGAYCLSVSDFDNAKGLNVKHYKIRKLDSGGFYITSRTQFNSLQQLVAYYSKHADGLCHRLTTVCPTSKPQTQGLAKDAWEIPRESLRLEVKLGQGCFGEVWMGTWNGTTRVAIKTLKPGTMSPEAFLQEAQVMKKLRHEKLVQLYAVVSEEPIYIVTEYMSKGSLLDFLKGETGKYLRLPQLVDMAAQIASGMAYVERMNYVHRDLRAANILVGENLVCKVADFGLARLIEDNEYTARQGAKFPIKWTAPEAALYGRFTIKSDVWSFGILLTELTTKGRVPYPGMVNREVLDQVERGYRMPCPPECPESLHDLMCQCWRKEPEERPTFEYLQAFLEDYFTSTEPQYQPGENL
Receptor tyrosine-protein kinase erbB-2 (Homo sapiens), sequence (P04626 whole entry): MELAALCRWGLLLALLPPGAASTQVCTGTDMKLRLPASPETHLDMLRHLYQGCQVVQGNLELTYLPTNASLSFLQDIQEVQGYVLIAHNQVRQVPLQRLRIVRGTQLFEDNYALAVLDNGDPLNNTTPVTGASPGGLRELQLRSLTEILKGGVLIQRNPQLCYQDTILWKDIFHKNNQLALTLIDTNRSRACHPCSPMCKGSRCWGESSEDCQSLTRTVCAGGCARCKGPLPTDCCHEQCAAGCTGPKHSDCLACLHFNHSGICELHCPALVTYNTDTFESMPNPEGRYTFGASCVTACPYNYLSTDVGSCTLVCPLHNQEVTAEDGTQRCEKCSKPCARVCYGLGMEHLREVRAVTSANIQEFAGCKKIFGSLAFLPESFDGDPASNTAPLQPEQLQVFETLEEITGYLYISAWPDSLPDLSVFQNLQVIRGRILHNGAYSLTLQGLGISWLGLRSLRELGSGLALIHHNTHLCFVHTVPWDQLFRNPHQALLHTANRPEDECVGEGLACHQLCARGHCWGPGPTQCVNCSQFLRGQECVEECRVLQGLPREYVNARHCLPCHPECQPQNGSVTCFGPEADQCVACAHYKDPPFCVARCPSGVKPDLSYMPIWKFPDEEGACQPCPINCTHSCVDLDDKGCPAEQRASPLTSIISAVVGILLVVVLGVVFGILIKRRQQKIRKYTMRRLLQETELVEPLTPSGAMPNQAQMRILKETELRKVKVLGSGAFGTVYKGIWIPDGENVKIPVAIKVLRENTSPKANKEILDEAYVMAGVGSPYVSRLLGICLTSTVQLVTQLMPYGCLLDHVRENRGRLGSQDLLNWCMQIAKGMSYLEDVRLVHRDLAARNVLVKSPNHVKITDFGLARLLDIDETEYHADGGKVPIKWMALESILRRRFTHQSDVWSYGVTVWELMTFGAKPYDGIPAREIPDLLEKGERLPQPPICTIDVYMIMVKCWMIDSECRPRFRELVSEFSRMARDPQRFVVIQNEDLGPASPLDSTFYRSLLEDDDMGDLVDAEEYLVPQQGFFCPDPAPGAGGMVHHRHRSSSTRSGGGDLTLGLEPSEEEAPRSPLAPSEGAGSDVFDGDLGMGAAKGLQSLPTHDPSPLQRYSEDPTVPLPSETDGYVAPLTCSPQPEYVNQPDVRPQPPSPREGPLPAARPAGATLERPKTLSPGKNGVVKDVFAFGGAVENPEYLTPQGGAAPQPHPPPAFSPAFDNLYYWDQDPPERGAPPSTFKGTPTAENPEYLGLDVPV

Take `N[C@H]1CC[C@H](Nc2c(C(=O)NCc3ccc(F)cc3)nc(Br)c3cccnc23)CC1`: the IC50 in assay [1] was 2 µM; in [2], 5 µM; in [3], 7 µM; in assay [4] it was 2 µM; in assay [7], 6 µM; in assay [9], under 1 µM. This molecule had an IC50 in [11] of 4 µM. Moreover, the inhibition result is “Dose-dependent effect” in [5], 13% in [8] and 7% in [12]. In addition, the inhibition entry in assay [6] was “Active”. Further, in assay [10], the outcome was Active.
In the case of `N[C@H]1CC[C@H](Nc2c(C(=O)NCc3ccc(Cl)cc3)nc(Br)c3cccnc23)CC1`, the IC50 in assay [1] worked out at 2 µM; in assay [3], 4 µM; in assay [7], 1 µM; in [18], 1 µM. For the same molecule, the inhibition is 34% in assay [13], 70% in assay [8] and 0% in assay [12]. Moreover, the inhibition result in assay [14], in assay [15], in assay [16], in [17] and in assay [19] was “Active” in each case.
With `N[C@H]1CC[C@H](Nc2c(C(=O)NCc3ccc(Cl)cc3Cl)nc(Br)c3cccnc23)CC1`, the IC50 worked out at 6 µM in assay [1], 6 µM in [3], 5.8 µM in assay [7] and 5 µM in [18]. Moreover, the inhibition amounted to 41% in [13], 90% in assay [8] and 13% in assay [12]. The inhibition entry in assay [14], in assay [15], in assay [16], in assay [17] and in [19] was “Active” in each case.
Take `COc1ccc(CNC(=O)c2nc(Br)c3cccnc3c2N[C@H]2CC[C@H](N)CC2)cc1`: the half-maximal inhibitory concentration (IC50) in assay [1] was 5 µM; in [3], 3 µM; in assay [7], 5 µM; in [18] it was 4 µM. In addition, the inhibition entry in [20], in assay [15], in assay [21], in assay [17] and in assay [22] was “Active” in each case. Also, the inhibition in assay [13] turned out to be 2%; in assay [8], 76%; in assay [12] it was 0%.
Consider `NCCCNc1c(C(=O)NCc2ccc(F)cc2)nc(Br)c2cccnc12`, for which the outcome in [23] was Active. Also, the IC50 was over 20 µM in assay [3]; over 100 µM in assay [24]; 6 µM in assay [4]; over 100 µM in assay [25]; 5 µM in assay [7]; 18 µM in [11]. Also, the inhibition result in [6] is “Active”. Moreover, the Activity in assay [26] stood at 61%.

Source of the values: ChEMBL document CHEMBL2176962, “Repositioning HIV-1 integrase inhibitors for cancer therapeutics: 1,6-naphthyridine-7-carboxamide as a promising scaffold with drug-like properties” (J Med Chem, 2012).
